Assays:
[1] = system: Isocitrate dehydrogenase [NADP] cytoplasmic (Homo sapiens), O75874 [R132H]; assay: Inhibition of human IDH1 R132H mutant expressed in IPTG-induced Escherichia coli BL21 cells assessed as oxidation of NADPH to NADP+ after 5 mins by spectrophotometry; parameters: concentration or dose not given beside the values
[2] = molecular target: Isocitrate dehydrogenase [NADP] cytoplasmic (Homo sapiens) (UniProt O75874); assay: Inhibition of human IDH1 expressed in IPTG-induced Escherichia coli BL21 cells assessed as reduction of NADP+ to NADPH after 5 mins by spectrophotometry; parameters: concentration or dose not given beside the values
[3] = molecular target: Isocitrate dehydrogenase [NADP] cytoplasmic (Homo sapiens, UniProt O75874, R132H); assay: Competitive inhibition of IDH1-R132H mutant (unknown origin) using a-ketoglutarate and NADPH as substrate by steady state kinetic analysis
Method in brief: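 IDH1-R132H in buffer of 150 mM NaCl, 20 mM Tris–Cl pH 7.5, 10 mM MnCl₂, 150 μM β-NADPH, 0.03% (w/v) BSA; α-ketoglutarate varied to reach maximal activity; steady-state kinetic parameters fitted with an enzyme kinetics module.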

Isocitrate dehydrogenase [NADP] cytoplasmic, sequence (O75874 2-414 R132H limits assumed): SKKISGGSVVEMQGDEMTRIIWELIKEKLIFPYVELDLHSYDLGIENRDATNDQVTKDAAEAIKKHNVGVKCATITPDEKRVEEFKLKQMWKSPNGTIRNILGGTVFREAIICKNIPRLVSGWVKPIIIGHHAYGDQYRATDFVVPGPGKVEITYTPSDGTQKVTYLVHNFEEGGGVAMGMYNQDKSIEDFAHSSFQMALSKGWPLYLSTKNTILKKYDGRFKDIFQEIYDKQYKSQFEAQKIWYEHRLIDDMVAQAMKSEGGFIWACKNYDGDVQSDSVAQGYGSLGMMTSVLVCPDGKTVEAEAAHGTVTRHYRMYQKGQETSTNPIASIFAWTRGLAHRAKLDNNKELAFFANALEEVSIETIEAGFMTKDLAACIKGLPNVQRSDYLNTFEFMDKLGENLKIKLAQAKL
Isocitrate dehydrogenase [NADP] cytoplasmic (Homo sapiens), sequence (O75874 whole entry): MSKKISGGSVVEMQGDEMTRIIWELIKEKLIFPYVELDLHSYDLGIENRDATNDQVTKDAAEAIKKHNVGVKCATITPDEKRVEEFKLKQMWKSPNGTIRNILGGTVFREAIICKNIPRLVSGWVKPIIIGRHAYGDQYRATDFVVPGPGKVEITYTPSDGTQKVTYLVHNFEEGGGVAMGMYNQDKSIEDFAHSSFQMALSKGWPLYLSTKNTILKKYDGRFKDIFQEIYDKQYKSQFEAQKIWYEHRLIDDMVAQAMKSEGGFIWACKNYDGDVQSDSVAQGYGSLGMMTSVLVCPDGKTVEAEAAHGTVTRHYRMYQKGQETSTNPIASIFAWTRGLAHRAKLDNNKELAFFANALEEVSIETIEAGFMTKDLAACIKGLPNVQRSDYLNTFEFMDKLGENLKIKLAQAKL
Isocitrate dehydrogenase [NADP] cytoplasmic (Homo sapiens), O75874 [R132H], sequence (O75874 whole entry R132H): as the sequence (O75874 whole entry) above, with R132H counted along it

| SMILES | Activity [1] [%] | Activity [2] [%] | Ki ([3]; read-out: Ki) [µM] | Ki [3] |
| --- | --- | --- | --- | --- |
| CC[C@H](/C=C/[C@@H](C)[C@H]1CC[C@H]2[C@@H]3CC=C4C[C@@H](O)CC[C@]4(C)[C@H]3CC[C@]12C)C(C)C | 101 | 111 | – | – |
| COc1ccc(C(=O)O[C@H]2[C@@H]3C=CO[C@@H](O[C@@H]4O[C@H](CO)[C@@H](O)[C@H](O)[C@H]4O)[C@@H]3[C@@]3(CO)O[C@@H]23)cc1O | 103 | 102 | – | – |
| CC[C@H](CC[C@@H](C)[C@H]1CC[C@H]2[C@@H]3CC=C4C[C@@H](O[C@@H]5O[C@H](CO)[C@@H](O)[C@H](O)[C@H]5O)CC[C@]4(C)[C@H]3CC[C@]12C)C(C)C | 103 | 94.6 | – | – |
| C[C@H]1C(=O)CC[C@@H]2[C@]1(C)CC[C@H]1[C@@]2(C)CC[C@@]2(C)[C@@H]3CC(C)(C)CC[C@]3(C)CC[C@]12C | 108 | 104 | – | – |
| CC(C)=CCc1c(O)c(CC=C(C)C)c2oc3c(O)cccc3c(=O)c2c1O | 109 | 92.8 | – | – |
| C/C=C(/C)C(=O)O[C@H]1Cc2c(cc3oc(CO)cc(=O)c3c2O)OC1(C)C | 108 | 102 | – | – |
| COc1c2c(cc3oc(C)cc(=O)c13)OC(C(C)(C)O[C@H]1O[C@@H](CO)[C@H](O)[C@@H](O)[C@@H]1O)C2 (stereo not given in full) | 108 | 107 | – | – |
| COc1ccc(C(=O)O[C@H]2[C@@H]3C=CO[C@@H](O[C@@H]4O[C@H](CO)[C@@H](O)[C@H](O)[C@H]4O)[C@@H]3[C@@]3(CO)O[C@@H]23)cc1OC | 97.7 | 107 | – | – |
| C[C@H]1[C@H](C)CC[C@]2(C(=O)O)CC[C@]3(C)C(=CC[C@@H]4[C@@]5(C)CC[C@H](O)C(C)(C)[C@@H]5CC[C@]43C)[C@H]12 | 114 | 102 | – | – |
| COc1cc2oc3cc(O)c(OC)c(CC=C(C)C)c3c(=O)c2c(O)c1CC=C(C)C | – | – | 12 | – |
| COc1c2c(cc3oc(CO[C@@H]4O[C@H](CO)[C@@H](O)[C@H](O)[C@H]4O)cc(=O)c13)O[C@H](C(C)(C)O)C2 | 112 | 96.8 | – | – |
| C[C@H]1[C@@H](O)CC[C@@H]2[C@]1(C)CC[C@H]1[C@@]2(C)CC[C@@]2(C)[C@@H]3CC(C)(C)CC[C@]3(C)CC[C@]12C | 113 | 109 | – | – |
| C=C1CC[C@@H]2[C@](C)(CCC[C@]2(C)C(=O)O)[C@H]1CCc1ccoc1 | 92.8 | 100 | – | – |
| CC(C)=CCOc1c2occc2cc2ccc(=O)oc12 | 102 | 99 | – | – |
| COc1c(OC(=O)N2CCOCC2)cc2oc3cc(O)c(CC=C(C)C)c(O)c3c(=O)c2c1CC=C(C)C | – | – | – | Not Active |
| O=c1cc(-c2ccc(O)cc2)oc2cc(O)c(O)c(O)c12 | 92 | 89 | – | – |
| C[C@H]1[C@H](C)CC[C@]2(C)CC[C@]3(C)C(=CC[C@@H]4[C@@]5(C)CC[C@H](O)C(C)(C)[C@@H]5CC[C@]43C)[C@H]12 | 112 | 105 | – | – |
| O=C(O)c1cc(O)c(O)c(O)c1 | 103 | 97.4 | – | – |
| COc1ccc(/C=C/C(=O)O[C@H]2[C@@H]3C=CO[C@@H](O[C@@H]4O[C@H](CO)[C@@H](O)[C@H](O)[C@H]4O)[C@@H]3[C@@]3(CO)O[C@@H]23)cc1O | 108 | 107 | – | – |
| O=C1C[C@@H](c2ccc(O)cc2)Oc2cc(O)cc(O)c21 | 109 | 102 | – | – |
| COc1c(O)cc2oc3cc4c(c(O)c3c(=O)c2c1CC=C(C)C)C=CC(C)(C)O4 | 98.7 | 109 | – | – |
| CC1(C)CC[C@]2(C)CC[C@]3(C)C(=CC[C@@H]4[C@@]5(C)[C@@H](O)C[C@H](O)C(C)(C)[C@@H]5[C@H](O)C[C@]43C)[C@@H]2C1 | 99 | 98.6 | – | – |
| C=C(C)[C@@H]1CC[C@]2(C(=O)O)CC[C@]3(C)[C@H](CC[C@@H]4[C@@]5(C)CC[C@H](O)C(C)(C)[C@@H]5CC[C@]43C)[C@@H]12 | 112 | 102 | – | – |
| O=c1c(O)c(-c2ccccc2)oc2cc(O)cc(O)c12 | 95 | 89.1 | – | – |
| CC1(C)CC[C@]2(C)CC=C3[C@]4(C)CC[C@H]5C(C)(C)[C@@H](O)CC[C@]5(C)[C@H]4CC[C@@]3(C)[C@@H]2C1 | 109 | 106 | – | – |
| CC1(C)CC[C@]2(C)CC[C@]3(C)C(=CC[C@@H]4[C@@]5(C)[C@@H](O)C[C@H](O)C(C)(C)[C@@H]5CC[C@]43C)[C@@H]2C1 | 111 | 99.2 | – | – |
| COc1ccc(-c2cc(=O)c3c(O)cc(O[C@@H]4O[C@H](COC5OC[C@@H](O)[C@H](O)[C@H]5O)[C@@H](O)[C@H](O)[C@H]4O)cc3o2)cc1O (stereo not given in full) | 116 | 104 | – | – |
| CC(C)=CCc1c(O)cc2oc3cc(O)c(OCc4cn(CC(=O)OC(C)(C)C)nn4)c(CC=C(C)C)c3c(=O)c2c1O | – | – | – | Not Active |
| C=CCc1cc(OC)c(O)c(OC)c1 | 104 | 101 | – | – |
